These results are taken from ChEMBL document CHEMBL3232816, “Substituted E-3-(3-indolylmethylene)1,3-dihydroindol-2-ones with antiproliferative activity. Study of the effects on HL-60 leukemia cells” (2014).

Format in all cases: functional
Experiment [1] is described as follows: Cytotoxicity against human renal cancer cells after 48 hrs. As to conditions: Cancer cell lines. The essentials:
(§1)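 NCI 60-line panel. Compounds were dissolved in DMSO and tested at five 10-fold dilutions, the highest 10^-4 M (10^-3 M where footnoted), over 48 h of incubation. The readouts were GI50, TGI and LC50 in μM, with the panel mean also given. Only compounds passing a 10^-5 M single-dose prescreen were tested; some were repeated and averaged over two experiments.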

Experiment [2] in a line: Cytotoxicity against human melanoma cells after 48 hrs. As to conditions: Melanoma cell. In short, it runs like this: as §1
Experiment [3] can be described thus: Cytotoxicity against human ovarian cancer cells after 48 hrs. As to conditions: Cancer cell lines. In short, it runs like this:
as §1

The nature of experiment [4]: Cytotoxicity against human CNS cancer cells after 48 hrs. Particulars: Cancer cell lines; for CC50: read-out: LC50 (the source's name). The essentials:
as §1

Experiment [5] is described as follows: Cytotoxicity against human breast cancer cells after 48 hrs. Particulars: Cancer cell lines; for CC50: read-out: LC50 (the source's name). The essentials:
as §1

Experiment [6] is described as follows: Cytotoxicity against human leukemia cells after 48 hrs. Particulars: for GI50 / TGI: Leukemia cell. The essentials: as §1
Experiment [7] can be described thus: Cytotoxicity against human NSCLC cells after 48 hrs. The essentials: as §1
Experiment [8] in a line: Cytotoxicity against human prostate cancer cells after 48 hrs. Particulars: Cancer cell lines; for CC50: read-out: LC50 (the source's name). In short, it runs like this: as §1
Experiment [9] in a line: Cytotoxicity against human colon cancer cells after 48 hrs. As to conditions: Cancer cell lines; for CC50: read-out: LC50 (the source's name). The essentials: as §1

Each structure is given as a SMILES string. Counter-ions that a name gives are not always drawn.

Consider `COc1ccc2c(c1)/C(=C\c1c(OC)n(-c3ccccc3)c3ccccc13)C(=O)N2`, for which the GI50 in experiment [1] stood at 2.29 µM; in experiment [2], 2.4 µM; in experiment [3] it was 2 µM; in [4], 0.98 µM; in experiment [5] it was 0.63 µM; in experiment [6] it was 0.76 µM. Moreover, the concentration for 50% growth inhibition (GI50) stood at 2.51 µM in experiment [7], 2.63 µM in [8] and 1.74 µM in experiment [9]. Further, the LC50 was 63.1 µM in experiment [1], 50.1 µM in experiment [2], 66.1 µM in experiment [3] and 63.1 µM in experiment [7]. Moreover, the TGI turned out to be 17.4 µM in experiment [1]; 17 µM in experiment [2]; 17.4 µM in experiment [3]; 9.55 µM in experiment [4]; 7.24 µM in [5]; 4.47 µM in experiment [6]. The TGI in experiment [7] was 17.4 µM; in [8], 13.2 µM; in experiment [9] it was 11 µM. Also, the CC50 worked out at 38.9 µM in experiment [4], 47.9 µM in experiment [5], 52.5 µM in experiment [8] and 42.7 µM in [9]. Further, in [6], the LC50 (concentration giving 50% net cell kill) is 58.9 µM.

In the case of `CC[C@]1(O)C[C@H]2CN(CCc3c([nH]c4ccccc34)[C@@](C(=O)OC)(c3cc4c(cc3OC)N(C=O)[C@H]3[C@@](O)(C(=O)OC)[C@H](OC(C)=O)[C@]5(CC)C=CCN6CC[C@]43[C@@H]65)C2)C1` [VINCRISTINE SULFATE], the GI50 is 0.32 µM in experiment [1]; 0.16 µM in [2]; 0.32 µM in experiment [3]; 0.13 µM in experiment [4]; 0.32 µM in experiment [5]; 0.1 µM in experiment [6]. The GI50 in [7] was 0.25 µM; in experiment [8], 0.13 µM; in experiment [9], 0.1 µM.

In the case of `COc1cc2c(c(OC)c1OC)/C(=C\c1c(Cl)[nH]c3ccccc13)C(=O)N2`, the 50% growth inhibitory concentration (GI50) worked out at 1.35 µM in experiment [1]; 1.86 µM in experiment [2]; 1.51 µM in experiment [3]; 1.58 µM in [4]; 1.62 µM in [5]; 0.55 µM in [6]. Also, the GI50 in [7] amounted to 1.86 µM; in [8], 1.17 µM; in experiment [9], 1.29 µM. In addition, the LC50 in [1] was 36.3 µM; in [2] it was 30.9 µM; in experiment [3] it was 77.6 µM; in [7], 67.6 µM. In addition, the TGI in experiment [1] was 5.37 µM; in experiment [2], 6.61 µM; in [3] it was 9.77 µM; in experiment [4] it was 6.31 µM; in experiment [5] it was 8.13 µM; in [6] it was 7.08 µM. Moreover, the TGI in experiment [7] stood at 9.12 µM; in [8] it was 5.5 µM; in [9], 4.27 µM. In addition, the figures for the CC50 in experiment [4], in experiment [5] and in experiment [9] were 35.5 µM, 66.1 µM and 18.2 µM, respectively. This molecule also gave an LC50 (concentration giving 50% net cell kill) in experiment [6] of 42.7 µM.

With `COc1ccc2c(c1)/C(=C\c1c(Cl)n(Cc3cc(OC)c(OC)c(OC)c3)c3cc(C)c(OC)cc13)C(=O)N2`, the GI50 in [1] came to 29.5 µM; in experiment [2] it was 14.8 µM; in experiment [3] it was 33.1 µM; in experiment [4], 16.2 µM; in experiment [5], 10.2 µM; in experiment [6], 6.17 µM. The GI50 in experiment [7] is 20.4 µM; in [8] it was 14.5 µM; in [9] it was 11 µM. Further, the TGI was determined as 75.9 µM in [2]; 75.9 µM in experiment [4]; 57.5 µM in experiment [5]; 77.6 µM in experiment [6]; 97.7 µM in experiment [7]; 95.5 µM in experiment [8]. The molecule also gave a TGI in experiment [9] of 85.1 µM.

With `COc1cc2c(/C=C3/C(=O)Nc4ccc(O)cc43)c(Cl)n(Cc3cc(OC)c(OC)c(OC)c3)c2cc1C`, the GI50 amounted to 2.75 µM in [1]; 1.45 µM in experiment [2]; 2.34 µM in experiment [3]; 2.04 µM in [4]; 1.41 µM in experiment [5]; 1.41 µM in [6]. Further, the GI50 was 2.4 µM in experiment [7], 2.29 µM in experiment [8] and 2.29 µM in experiment [9]. In addition, the TGI in experiment [1] worked out at 33.1 µM; in experiment [2], 11.5 µM; in experiment [3], 43.6 µM; in [4] it was 34.7 µM; in experiment [5] it was 34.7 µM; in experiment [6] it was 18.6 µM. Besides, the TGI came out at 32.4 µM in experiment [7], 50.1 µM in [8] and 49 µM in experiment [9].

`COc1c(/C=C2/C(=O)Nc3ccc(Cl)cc32)c2ccccc2n1-c1ccccc1`: the GI50 was determined as 8.51 µM in experiment [1]; 5.62 µM in [2]; 8.51 µM in [3]; 5.25 µM in experiment [4]; 4.27 µM in [5]; 2.34 µM in experiment [6]. Further, the results for the GI50 in experiment [7], in [8] and in [9] were 9.55 µM, 9.33 µM and 6.31 µM, respectively. In addition, the LC50 was 51.3 µM in experiment [1], 51.3 µM in [2], 66.1 µM in experiment [3] and 57.5 µM in [7]. The TGI was found to be 21.9 µM in experiment [1]; 18.2 µM in experiment [2]; 24 µM in experiment [3]; 19.1 µM in [4]; 13.8 µM in experiment [5]; 8.91 µM in experiment [6]. Moreover, the TGI in [7] worked out at 24.6 µM; in experiment [8], 24 µM; in experiment [9], 25.7 µM. Also, the CC50 came out at 52.5 µM in [4], 52.5 µM in experiment [5], 60.3 µM in experiment [8] and 60.3 µM in [9]. For the same molecule, in experiment [6], the LC50 (concentration giving 50% net cell kill) was 58.9 µM.

On to `O=C1Nc2ccccc2/C1=C\c1c(Cl)n(Cc2ccccc2)c2ccccc12`, for which the GI50 in experiment [1] was determined as 20.4 µM; in experiment [2], 8.91 µM; in [3], 20.9 µM; in experiment [4], 16.6 µM; in experiment [5], 12.9 µM; in experiment [6] it was 3.63 µM. For the same molecule, the GI50 in experiment [7] turned out to be 14.8 µM; in experiment [8] it was 20.4 µM; in experiment [9], 19.9 µM. In addition, the TGI came to 70.8 µM in [1]; 32.4 µM in [2]; 66.1 µM in experiment [3]; 47.9 µM in [4]; 64.6 µM in experiment [5]; 21.4 µM in experiment [6]. For the same molecule, the TGI came to 57.5 µM in experiment [7], 55 µM in experiment [8] and 60.3 µM in [9]. Besides, the values for the LC50 in experiment [2] and in experiment [3] were 87.1 µM and 95.5 µM, respectively. Also, the values for the CC50 in experiment [4] and in experiment [9] were 93.3 µM and 95.5 µM, respectively. In experiment [6], this molecule showed an LC50 (concentration giving 50% net cell kill) of 75.9 µM.

Take `O=C1Nc2ccc(O)cc2/C1=C\c1c(Cl)n(CCc2ccccc2)c2ccccc12`: the concentration for 50% growth inhibition (GI50) in experiment [1] was determined as 9.33 µM; in experiment [2] it was 7.08 µM; in experiment [3], 9.12 µM; in [4], 10.5 µM; in [5], 3.98 µM; in experiment [6], 3.39 µM. For the same molecule, the GI50 in experiment [7] came to 7.08 µM; in experiment [8], 6.76 µM; in [9], 9.77 µM. Further, the results for the median lethal concentration (LC50) in experiment [1], in experiment [2] and in experiment [3] were 95.5 µM, 74.1 µM and 95.5 µM, respectively. Further, the TGI in experiment [1] turned out to be 55 µM; in experiment [2] it was 28.2 µM; in experiment [3], 64.6 µM; in experiment [4], 52.5 µM; in experiment [5], 25.1 µM; in [6], 77.6 µM. Further, the TGI in experiment [7] was found to be 50.1 µM; in experiment [8] it was 47.9 µM; in experiment [9], 33.9 µM. For the same molecule, the CC50 is 95.5 µM in experiment [4] and 72.4 µM in [9].

One may read the GI50 as the concentration giving 50% growth inhibition. High values mean less potent growth inhibition, low ones more potent growth inhibition. Broadly, the LC50 is the concentration that kills 50% of the test population. Read a low LC50 as greater toxicity. The term TGI denotes the concentration giving total growth inhibition.
